IDH1 R132H inh – inhibitors of IDH1 R132H reductase, primary screen, biochemical, plate reader, single point. diaphorase/resazurin fluorescence, 60 min. 0.18% of 70,000 active. inhibition, % at 10 µM. Isocitrate dehydrogenase [NADP] cytoplasmic (Homo sapiens), O75874; in the data active means inhibition above about 34%; inconclusive means no clear call, values can overlap the other calls; inactive means below about 11%;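 further: 0% = DMSO and 100% = no enzyme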
Target sequence (O75874 whole entry R132H): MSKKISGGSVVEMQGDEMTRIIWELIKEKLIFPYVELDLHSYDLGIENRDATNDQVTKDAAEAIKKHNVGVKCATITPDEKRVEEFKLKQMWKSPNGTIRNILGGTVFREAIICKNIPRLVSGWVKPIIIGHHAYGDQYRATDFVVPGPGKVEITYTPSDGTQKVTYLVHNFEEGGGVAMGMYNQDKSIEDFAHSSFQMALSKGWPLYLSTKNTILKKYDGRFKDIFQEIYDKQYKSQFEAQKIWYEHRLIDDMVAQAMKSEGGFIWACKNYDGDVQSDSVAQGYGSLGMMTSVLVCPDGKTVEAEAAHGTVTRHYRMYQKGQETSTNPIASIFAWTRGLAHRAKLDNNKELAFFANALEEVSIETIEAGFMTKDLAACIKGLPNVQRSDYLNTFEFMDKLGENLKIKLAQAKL
GASC1 inh – inhibitors of GASC-1 (KDM4C) histone demethylase, primary screen, biochemical, single concentration HTS | GST-KDM4C 2-372, H3K9me3 peptide, LANCE TR-FRET | inhibition, % at 12.5 µM | 0.15% of 96,000 active;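 active means mean replicate inhibition above about 25%, with at least 55% of replicates also reaching it, limit read from the data, passing the limit was not always enough; inconclusive means only one of those two conditions met; inactive means neither condition met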
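Assay system: GST-GASC-1 enzyme fragment 2-372 | Amount: 10 nM enzyme | Medium: HEPES buffer, pH 7.5, plus ascorbate | Reagent: H3K9me3 peptide substrate, Fe(II), 2-oxoglutarate | Doses: Single-point compound screen | Incubation: 30 min demethylation and 1 h detection at room temperature | Measured by: LANCE TR-FRET, excitation 340 nm, emissions 618 and 671 nm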
T cruzi growth-1 – T. cruzi intracellular proliferation inhibitors, primary screen, cell-based, beta-gal Tulahuen parasites, NIH3T3 host, luminescence | T. cruzi beta-gal in NIH3T3, GalScreen luminescence, 90 h | inhibition, % at 8.34 µM | 5.9% of 77,000 active;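 active means mean inhibition above about 93%, with at least 55% of replicates each passing it, limit read from the data, passing the limit was not always enough; inconclusive means only one of those two conditions holds; inactive means neither condition holds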
T cruzi growth-2 – T. cruzi intracellular proliferation inhibitors, confirmation, cell-based, NIH3T3 host, beta-gal parasite, luminescence, cherry-pick | shares compounds with T cruzi growth-1 | T. cruzi beta-gal in NIH3T3, GalScreen luminescence, 90 h | inhibition, % at 8.35 µM | 72% of 5,600 active | AID 651739, 2012;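 active means mean replicate inhibition above about 95% and at least 55% of replicates individually reaching it, limit read from the data; inconclusive means only one of the two criteria is met; inactive means neither criterion is met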
T cruzi growth-3 – inhibitors of intracellular T. cruzi replication, confirmation, NIH3T3 host cells, beta-gal parasites, cherry-pick, set 2. shares compounds with T cruzi growth-1. T. cruzi beta-gal in NIH3T3, GalScreen luminescence, 90 h. inhibition, % at 2.09 µM. 21% of 5,600 active. AID 651740, 2012;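 active means mean inhibition above about 95%, with at least 55% of replicates also reaching it, limit read from the data; inconclusive means meets just one of the two conditions; inactive means meets neither condition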;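 further: plate controls were neutral control median for no effect and positive control median for full effect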
NIH3T3 tox – cytotoxicity in mouse NIH/3T3 fibroblasts, confirmation, cytotoxicity control for T. cruzi proliferation inhibitor project, cell-based, cherry-pick, single point; shares compounds with T cruzi growth-1; NIH/3T3 viability, CellTiter-Glo ATP luminescence, 90 h; cytotoxicity (signal decrease), % at 8.35 µM; 14% of 5,600 active;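 active means mean signal decrease across replicates above about 35% based on untreated-well scatter, with enough replicates individually passing, limit read from the data; inconclusive means no rule stated though some were filed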;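 further: 0% = median of neutral control wells and 100% = median of positive control wells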
3T3 cytotox 2 – NIH/3T3 fibroblast cytotoxicity, confirmation, cytotoxicity control, cell-based, cherry-pick, single point, set 2. 56% of 5,600 active. inhibition, % at 24.9 µM. NIH/3T3 viability, CellTiter-Glo ATP luminescence, 90 h. shares compounds with T cruzi growth-1;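 active means mean loss of cell viability signal at or above a set limit, and enough replicates individually reaching it; inconclusive means meets only the mean limit or only the replicate share; inactive means meets neither condition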;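 further: 0% = median of neutral control wells and 100% = median of positive control wells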
Numbers without * were called inactive; u = inconclusive; x = no result shown. Many of the other results were omitted from the sample, so hits are more common in it than they were.

SMILES	IDH1 R132H inh	GASC1 inh	T cruzi growth-1	T cruzi growth-2	T cruzi growth-3	NIH3T3 tox	3T3 cytotox 2
C[C@@H]1CCCCO[C@H](CN(C)C(=O)Nc2ccc(C(F)(F)F)cc2)[C@H](C)CN([C@H](C)CO)C(=O)c2cc(NC(=O)CCC(F)(F)F)ccc2O1	-1	-2	107*	106*	105*	-11	19
N#C[C@H]1[C@H](c2ccc(C3=CCCCC3)cc2)[C@@H](CO)N1S(=O)(=O)c1ccccc1	x	0	86	x	x	x	x
N#Cc1ccc(-c2ccc3c(c2)[C@H]2[C@H](CCN2C(=O)c2ccccc2F)[C@H](CO)N3)cc1	x	1	88	x	x	x	x
COc1ccc(NC(=O)N2CCCCN3[C@H](CO)[C@@H](c4ccc(-c5ccccc5C)cc4)[C@H]3C2)cc1	x	-2	109*	103*	79	40*	103*
COc1ccc(NC(=O)N2CCCCN3[C@@H](CO)[C@@H](c4ccc(-c5ccccc5C)cc4)[C@@H]3C2)cc1	x	-2	108*	83	82	111*	102*
COc1ccc(NC(=O)N2CCCCN3[C@H](CO)[C@H](c4ccc(-c5ccccc5C)cc4)[C@@H]3C2)cc1	x	-1	66	x	x	x	x
CO[C@@H]1CC[C@@H]2CCN(C)C(=O)C[C@H](c3ccccc3)CN(C)C(=O)c3cc(C#N)ccc3OC[C@H]1O2	x	0	9	x	x	x	x
O=C(c1ccc2c(c1)OCO2)N1CCCCN2[C@H](CO)[C@@H](c3ccc(-c4ccccc4)cc3)[C@H]2C1	x	0	102*	86	55	28	68*
O=C(CN1CCOCC1)N[C@@H]1CC[C@H](CCn2cc(C3CCCC3)nn2)O[C@@H]1CO	x	-1	x	x	x	x	x
CCN1CC(=O)N2[C@H](CO)[C@H](c3ccc(Br)cc3)[C@H]2C1	x	-4	x	x	x	x	x
C[C@H]1CN([C@@H](C)CO)S(=O)(=O)c2ccc(C#Cc3ccncc3)cc2O[C@H]1CN(C)S(=O)(=O)c1ccc(F)cc1	1	-3	118*	102*	67	u	11
CN1CCN(C(=O)C[C@@H]2C[C@@H]3c4cc(NC(=O)C5CCC5)ccc4O[C@@H]3[C@H](CO)O2)CC1	0	1	-45	x	x	x	x
CCC[C@@H]1C[C@@H](C(=O)N[C@@H]([C@H]2O[C@H](SC)[C@H](O)[C@@H](O)[C@@H]2O)[C@@H](C)O)N(C)C1	-2	x	x	x	x	x	x
C[C@H]1CN([C@@H](C)CO)S(=O)(=O)c2ccc(-c3ccccc3F)cc2O[C@@H]1CN(C)Cc1ccncc1	4	1	116*	101*	100*	40*	104*
C[C@@H]1CCCCO[C@H](CN(C)C(=O)Nc2ccc(C(F)(F)F)cc2)[C@@H](C)CN([C@@H](C)CO)C(=O)c2cc(NC(=O)c3ccncc3)ccc2O1	0	-3	72	x	x	x	x
C[C@H](NC(=O)C[C@@H]1CC[C@H]2[C@@H](COC[C@H](O)CN2C(=O)Nc2ccccc2)O1)c1ccccc1	x	1	13	x	x	x	x
CC(C)NC(=O)N(C)C[C@@H]1Oc2ccc(NS(=O)(=O)c3ccc(F)cc3)cc2CC(=O)N([C@@H](C)CO)C[C@H]1C	1	0	101	x	x	x	x
C[C@@H]1CN([C@@H](C)CO)C(=O)c2cccc(NC(=O)c3cnccn3)c2O[C@H]1CN(C)Cc1ccc(C(=O)Nc2ccccc2N)cc1	0	-2	112*	107*	85	33	42*
COCC#Cc1ccc2c(c1)O[C@@H](CN(C)CC1CCCC1)[C@H](C)CN([C@H](C)CO)S2(=O)=O	-2	4	110*	98*	47	44*	104*
C[C@H](CO)N1C[C@H](C)[C@H](CN(C)S(=O)(=O)c2ccc(C#N)cc2)Oc2ncc(-c3cccc(C(F)(F)F)c3)cc2C1=O	-2	-2	27	x	x	x	x
OC[C@H]1[C@@H](c2ccc(C3=CCCC3)cc2)[C@@H]2CN(CCC(F)(F)F)CCCCN12	x	x	34	x	x	x	x
O=C(C[C@H]1C[C@@H]2c3cc(NC(=O)CC4CC4)ccc3O[C@@H]2[C@H](CO)O1)NCc1ccc(Cl)cc1	0	1	45	x	x	x	x
Cc1noc(C)c1NC(=O)N(C)C[C@H]1Oc2cc(C#CCN(C)C)ccc2S(=O)(=O)N([C@H](C)CO)C[C@@H]1C	0	1	26	x	x	x	x
CCCC(=O)Nc1ccc2c(c1)C(=O)N(C)C[C@@H](OC)[C@H](C)CN(C(=O)CC)[C@H](C)CO2	0	-1	-74	x	x	x	x
C[C@H]1CN([C@@H](C)CO)S(=O)(=O)c2ccc(-c3ccccc3F)cc2O[C@@H]1CN(C)Cc1cncnc1	-1	2	35	x	x	x	x
SMILES	IDH1 R132H inh	GASC1 inh	T cruzi growth-1	T cruzi growth-2	T cruzi growth-3	NIH3T3 tox	3T3 cytotox 2
COc1ccccc1-c1ccc2c(c1)[C@H]1[C@H](CCN1C(=O)C1CC1)[C@@H](CO)N2	x	-1	98*	107*	88	-7	1
CCC(=O)N1C[C@@H](C)[C@@H](OC)CN(C)C(=O)c2ccc(NC(=O)C3CCOCC3)cc2OC[C@@H]1C	x	0	-21	x	x	x	x
CN1C(=O)c2cc(NC(=O)c3ccc(F)c(F)c3)ccc2OC[C@@H]2O[C@@H](CC(=O)N[C@@H]3CCN(Cc4ccccc4)C3)CC[C@H]21	x	-3	101*	108*	64	1	0
O=C(NC[C@@H]1N[C@@H](CO)[C@@H]1c1ccc(C2=CCCC2)cc1)c1ccccc1	x	-3	113*	108*	82	39*	107*
CCCC(=O)Nc1ccc2c(c1)C(=O)N(C)[C@H]1CC[C@@H](CC(=O)NCCCN(C)C)O[C@@H]1CO2	x	3	-69	x	x	x	x
COCC(=O)Nc1ccc2c(c1)C(=O)N(C)[C@H]1CC[C@@H](CC(=O)O)O[C@@H]1CO2	x	1	14	x	x	x	x
C[C@@H]1CN([C@H](C)CO)C(=O)c2cccc(NC(=O)C3CC3)c2O[C@@H]1CN(C)S(=O)(=O)c1ccccc1	1	3	-7	x	x	x	x
COc1ccc(S(=O)(=O)Nc2ccc3c(c2)C(=O)N([C@H](C)CO)C[C@H](C)[C@H](CN(C)CC2CCCCC2)O3)cc1	0	3	17	x	x	x	x
C[C@H]1CN([C@@H](C)CO)C(=O)c2cc(C#Cc3ccccc3F)cnc2O[C@H]1CN(C)S(=O)(=O)c1ccccc1	x	-3	x	x	x	x	x
